Data published in ChEMBL document CHEMBL3407378, “Design, synthesis and biological evaluation of novel 7-alkylamino substituted benzo[a]phenazin derivatives as dual topoisomerase I/II inhibitors” (Eur J Med Chem, 2015).
Activity calls are given as the source filed them. The calls are words filed in the database; no cut-off is given here.

How the values were obtained:
Nucleic Acid [1] = experiment: Binding affinity to Escherichia coli pBR322 DNA assessed as DNA intercalation activity compound preincubated for 10 mins before enzyme addition by DNA unwinding assay in presence of topoisomerase 1; type: nucleic-acid assay
HeLa = experiment: Cytotoxicity against human HeLa cells after 48 hrs by MTT assay; type: functional, cell-based
Outline: (§1)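 Cells seeded 1 × 10^4 per well and incubated overnight, then given compound at 0–50 µM for 48 h. MTT added (20 µL of 5 mg/mL stock) for 4 h at 37 °C; formazan dissolved in DMSO, absorbance read at 570 nm. Triplicates; IC50 from mean OD versus concentration curves.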

[2] = Cytotoxicity against human HL60 cells after 48 hrs by MTT assay; type: functional, cell-based; details: HL-60, 48 h; outline: as §1
K562 = experiment: Cytotoxicity against human K562 cells after 48 hrs by MTT assay; type: functional, cell-based; details: K562, 48 h; outline: as §1
[3] = target: DNA topoisomerase 2-alpha (Homo sapiens) (UniProt P11388); experiment: Inhibition of human Topo 2 ATPase domain expressed in yeast BCY123 strain at 25 uM after 1 hr by nonisotopic malachite green assay
Outline: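 Human Topo II ATPase domain overexpressed in yeast BCY123 and purified. Assay buffer: 100 mM Tris-HCl pH 7.4, 20 mM KCl, 6 mM MgCl2. Reaction of 25 µL with compound, started with 1 mM ATP, 1 h at 37 °C. Phosphate detected with malachite green at OD620. No-enzyme background set as 100% inhibition and enzyme-only as 0%.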

A549 = experiment: Cytotoxicity against human A549 cells after 48 hrs by MTT assay; type: functional, cell-based; details: A549, 48 h; outline: as §1
[4] = target: DNA topoisomerase 2-alpha (Homo sapiens) (UniProt P11388); experiment: Inhibition of human Topo 2-mediated relaxation of supercoiled pBR322 plasmid at 25 uM after 30 mins by agarose gel electrophoresis
[5] = target: DNA topoisomerase 2-alpha (Homo sapiens) (UniProt P11388); experiment: Competitive inhibition of human Topo 2 ATPase domain expressed in yeast BCY123 strain after 1 hr by Lineweaver-Burk plot method
Outline: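 Human Topo II ATPase domain expressed in yeast BCY123 and purified. Assay buffer: 100 mM Tris-HCl pH 7.4, 20 mM KCl, 6 mM MgCl2. ATP at 250, 500, 800, 1,000 and 2000 µM at each fixed compound level (0, 5, 25, 50, 100 µM), 1 h at 37 °C. Phosphate read by malachite green at 620 nm.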

[6] = target: DNA topoisomerase 2-alpha (Homo sapiens) (UniProt P11388); experiment: Induction of human Topo 2-pBR322 DNA cleavage complex formation assessed as linear DNA formation at 10 to 50 uM by agarose gel electrophoresis
[7] = target: T1, DNA topoisomerase (Bos taurus) (UniProt A0JN73); experiment: Induction of calf thymus Topo 1-pBR322 DNA cleavage complex formation assessed as nicked DNA formation at 25 to 50 uM after 30 mins by optical density analysis relative to control
T1 sequence (whole entry): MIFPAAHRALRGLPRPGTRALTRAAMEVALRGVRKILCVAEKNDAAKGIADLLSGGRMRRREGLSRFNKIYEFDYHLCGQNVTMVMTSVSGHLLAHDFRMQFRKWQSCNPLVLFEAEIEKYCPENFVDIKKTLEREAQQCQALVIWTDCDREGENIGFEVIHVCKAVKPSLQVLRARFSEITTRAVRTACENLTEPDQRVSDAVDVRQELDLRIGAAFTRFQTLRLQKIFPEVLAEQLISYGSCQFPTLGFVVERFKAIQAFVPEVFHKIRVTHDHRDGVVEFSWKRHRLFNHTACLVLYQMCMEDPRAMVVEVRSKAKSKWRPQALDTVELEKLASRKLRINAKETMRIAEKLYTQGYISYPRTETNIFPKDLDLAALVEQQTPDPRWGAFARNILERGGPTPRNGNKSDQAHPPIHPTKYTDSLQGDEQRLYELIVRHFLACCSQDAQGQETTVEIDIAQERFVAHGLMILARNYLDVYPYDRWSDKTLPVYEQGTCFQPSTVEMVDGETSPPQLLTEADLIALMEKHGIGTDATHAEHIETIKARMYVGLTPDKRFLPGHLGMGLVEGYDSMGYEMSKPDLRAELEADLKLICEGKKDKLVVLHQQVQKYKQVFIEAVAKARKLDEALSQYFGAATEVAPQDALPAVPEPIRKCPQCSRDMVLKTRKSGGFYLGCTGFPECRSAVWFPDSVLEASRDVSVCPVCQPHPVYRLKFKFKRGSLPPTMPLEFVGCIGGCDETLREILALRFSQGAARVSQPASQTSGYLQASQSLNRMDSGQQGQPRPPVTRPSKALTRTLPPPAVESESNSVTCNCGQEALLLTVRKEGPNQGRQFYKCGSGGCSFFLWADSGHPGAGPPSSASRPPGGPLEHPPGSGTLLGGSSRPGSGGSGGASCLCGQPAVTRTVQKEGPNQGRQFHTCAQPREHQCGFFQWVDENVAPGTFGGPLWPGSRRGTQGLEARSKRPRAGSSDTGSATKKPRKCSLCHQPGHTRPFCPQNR
Outline: (§2)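 Calf thymus Topo I (10 units) with 0.1 µg supercoiled pBR322 and compound (0.5–50 µM) in Topo I buffer pH 7.5, 6 min at 37 °C. Complexes trapped with SDS then NaEDTA, proteinase K 30 min at 45 °C, heated 70 °C for 2 min, 1% agarose gel with ethidium bromide. Nicked DNA quantified by optical density.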

[8] = target: T2, DNA topoisomerase 1 (Homo sapiens) (UniProt P11387); experiment: Induction of Topo 1-DNA cleavage complex formation in human HL60 cells after 1 hr by ICE assay; type: cell-based; details: HL-60
T2 sequence (whole entry): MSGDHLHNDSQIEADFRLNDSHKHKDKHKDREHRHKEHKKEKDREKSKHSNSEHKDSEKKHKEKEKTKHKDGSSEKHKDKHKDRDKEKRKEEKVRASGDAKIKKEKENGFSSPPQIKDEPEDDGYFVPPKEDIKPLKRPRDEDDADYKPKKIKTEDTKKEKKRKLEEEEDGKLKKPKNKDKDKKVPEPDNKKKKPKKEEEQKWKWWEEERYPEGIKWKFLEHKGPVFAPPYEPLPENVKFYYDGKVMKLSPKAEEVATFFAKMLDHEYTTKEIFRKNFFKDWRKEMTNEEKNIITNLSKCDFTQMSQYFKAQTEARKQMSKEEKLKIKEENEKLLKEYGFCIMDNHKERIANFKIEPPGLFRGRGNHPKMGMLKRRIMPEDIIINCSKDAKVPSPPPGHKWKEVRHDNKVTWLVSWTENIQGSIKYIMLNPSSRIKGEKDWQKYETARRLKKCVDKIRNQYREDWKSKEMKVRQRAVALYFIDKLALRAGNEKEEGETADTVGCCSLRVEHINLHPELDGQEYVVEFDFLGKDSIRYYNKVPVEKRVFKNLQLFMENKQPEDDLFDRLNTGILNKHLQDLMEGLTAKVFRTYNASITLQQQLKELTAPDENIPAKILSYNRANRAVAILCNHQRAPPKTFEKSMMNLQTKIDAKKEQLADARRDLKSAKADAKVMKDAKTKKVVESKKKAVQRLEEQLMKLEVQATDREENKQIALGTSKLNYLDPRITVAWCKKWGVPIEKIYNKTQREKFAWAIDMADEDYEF
Outline: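 Mid-log phase HL-60 cells exposed to 2, 5 or 10 µM compound (DMSO vehicle 1.0% v/v) for 1 h, then lysed in DNAzol. DNA was ethanol-precipitated, redissolved and quantified. 2 µg DNA in 25 mM NaH2PO4 pH 6.5 was blotted onto nitrocellulose. Covalent Topo I was probed with rabbit anti-human Topo I (1:1000) and HRP secondary (1:3000), read by chemiluminescence.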

[9] = target: T1, DNA topoisomerase (Bos taurus); experiment: Induction of calf thymus Topo 1-pBR322 DNA cleavage complex formation assessed as nicked DNA formation at 10 uM after 30 mins by optical density analysis relative to control; outline: as §2
Nucleic Acid [10] = experiment: Binding affinity to Escherichia coli pBR322 DNA assessed as DNA intercalation activity compound preincubated at 5 to 100 uM for 10 mins before enzyme addition by DNA unwinding assay in presence of topoisomerase 1; type: nucleic-acid assay
[11] = target: DNA topoisomerase 2-alpha (Homo sapiens) (UniProt P11388); experiment: Inhibition of human Topo 2-mediated relaxation of supercoiled pBR322 plasmid at 25 to 50 uM after 30 mins by agarose gel electrophoresis
[12] = target: T1, DNA topoisomerase (Bos taurus); experiment: Induction of calf thymus Topo 1-pBR322 DNA cleavage complex formation assessed as nicked DNA formation at 0.5 to 10 uM after 30 mins by optical density analysis; outline: as §2
Calf thymus DNA = experiment: Binding affinity to calf thymus DNA at 15 uM after 5 mins by UV-vis spectrometry; type: nucleic-acid assay; details: Bos taurus
Outline: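 Compound at 15 µM in DPBS pH 7.4 with 1% DMSO, titrated with CT-DNA (0–24 µM, quantified at 260 nm, ε 13,200 M(bp)-1 cm-1). Equilibrated 5 min at room temperature; absorption spectra recorded 400–600 nm; Kapp derived from titration.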

[13] = target: T2, DNA topoisomerase 1 (Homo sapiens); experiment: Inhibition of Topo 1 (unknown origin)-mediated relaxation of supercoiled pBR322 plasmid at 25 uM after 30 mins by agarose gel electrophoresis
Outline: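 Topo I with supercoiled pBR322 and compound, 30 min at 37 °C. Stopped with SDS/bromophenol blue/glycerol dye; run on 1% agarose gel in TAE for 1 h and stained with Gel Red.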

Chain of DNA topoisomerase 2-alpha (Homo sapiens) (P11388 whole entry, the tested form may be a part): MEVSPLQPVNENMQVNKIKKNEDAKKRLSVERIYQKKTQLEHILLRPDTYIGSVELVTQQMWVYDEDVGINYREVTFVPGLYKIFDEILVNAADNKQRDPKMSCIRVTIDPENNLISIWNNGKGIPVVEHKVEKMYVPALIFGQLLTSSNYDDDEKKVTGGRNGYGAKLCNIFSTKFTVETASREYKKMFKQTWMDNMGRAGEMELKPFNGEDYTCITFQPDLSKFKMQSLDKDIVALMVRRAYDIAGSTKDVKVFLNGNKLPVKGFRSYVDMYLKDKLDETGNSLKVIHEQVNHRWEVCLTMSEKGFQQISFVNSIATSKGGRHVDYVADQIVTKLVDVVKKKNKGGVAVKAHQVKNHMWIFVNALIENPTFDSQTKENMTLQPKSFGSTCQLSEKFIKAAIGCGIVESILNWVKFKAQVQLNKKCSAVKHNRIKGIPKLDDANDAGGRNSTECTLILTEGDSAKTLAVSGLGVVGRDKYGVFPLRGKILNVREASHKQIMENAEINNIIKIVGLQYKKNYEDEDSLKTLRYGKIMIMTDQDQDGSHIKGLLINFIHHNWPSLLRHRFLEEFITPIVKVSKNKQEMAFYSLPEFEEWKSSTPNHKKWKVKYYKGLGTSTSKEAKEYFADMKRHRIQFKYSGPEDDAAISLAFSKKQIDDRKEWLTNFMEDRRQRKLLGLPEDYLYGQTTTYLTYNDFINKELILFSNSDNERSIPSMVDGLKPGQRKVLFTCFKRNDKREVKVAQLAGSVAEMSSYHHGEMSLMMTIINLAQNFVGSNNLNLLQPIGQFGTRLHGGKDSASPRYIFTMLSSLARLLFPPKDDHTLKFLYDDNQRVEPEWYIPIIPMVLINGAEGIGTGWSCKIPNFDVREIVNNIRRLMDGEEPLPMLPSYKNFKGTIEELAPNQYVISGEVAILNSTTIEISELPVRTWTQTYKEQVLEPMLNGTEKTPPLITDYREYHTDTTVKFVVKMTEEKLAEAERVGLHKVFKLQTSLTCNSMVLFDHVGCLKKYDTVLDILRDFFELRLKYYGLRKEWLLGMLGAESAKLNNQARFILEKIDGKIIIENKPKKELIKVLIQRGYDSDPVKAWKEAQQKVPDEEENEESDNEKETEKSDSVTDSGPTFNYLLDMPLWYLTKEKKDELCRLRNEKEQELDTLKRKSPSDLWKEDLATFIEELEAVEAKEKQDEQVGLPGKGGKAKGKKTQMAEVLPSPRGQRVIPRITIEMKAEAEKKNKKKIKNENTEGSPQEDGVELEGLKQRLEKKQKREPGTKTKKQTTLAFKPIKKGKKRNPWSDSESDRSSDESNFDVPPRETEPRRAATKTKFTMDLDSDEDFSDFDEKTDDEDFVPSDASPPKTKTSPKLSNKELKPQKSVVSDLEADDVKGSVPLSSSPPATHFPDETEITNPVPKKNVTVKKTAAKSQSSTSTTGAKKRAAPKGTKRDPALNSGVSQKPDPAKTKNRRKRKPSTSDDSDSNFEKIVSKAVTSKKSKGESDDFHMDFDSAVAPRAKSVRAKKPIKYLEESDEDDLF

Compound	Activity (Nucleic Acid [1])	IC50 (HeLa)	IC50 [2]	IC50 (K562)	inhibition [3]	IC50 (A549)	Topo 2 inhibition (active/not active) [4]	inhibition [5]	Activity [6]	Activity [7]	Activity [8]	fold change (FC) [9]	Activity (Nucleic Acid [10])	Topo 2 inhibition (active/not active) [11]	Activity [12]	Kapp (Calf thymus DNA)	Topo I relaxation inhibition (active/not active) [13]
CC[n+]1c(-c2ccccc2)c2cc(N)ccc2c2ccc(N)cc21	Dose-dependent effect																
COc1ccc2c3nc4ccc(OC)cc4n(CCCN(C)C)c-3cc(=O)c2c1		18.2 µM	0.09 µM	8.73 µM	78%	26.4 µM	Active	Dose-dependent effect									
CN(C)CCCCn1c2cc(=O)c3ccccc3c-2nc2ccccc21		21.4 µM	0.38 µM	4.73 µM		16.3 µM			inactive	Active	Dose-dependent effect	2.5	Active	Active	Dose-dependent effect	4.83 ×10⁵ /M	Active
